Target: O-acetylserine sulfhydrylase (Mycobacterium tuberculosis (strain ATCC 25618 / H37Rv), UniProt P9WP55)
Assay: Inhibition of Mycobacterium tuberculosis CysK1 using O-acetyl-L-serine as substrate assessed as L-cycteine formation after 5 mins by spectrophotometric analysis
Procedure, shortened: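 Dose–response: serial 1:3 dilutions prepared in 50% DMSO (final DMSO 5%). Final mix was 100 mM MOPS pH 7.0, 2 mM O-acetyl-L-serine, […] CysK1, preincubated 5 min at room temperature. The reaction was started with sodium sulphide (final 1 mM). Aliquots taken at time intervals were assayed for L-cysteine by acid-ninhydrin. Specific activity vs concentration was fitted to a sigmoid for IC50.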

SMILES | IC50 [µM]
Cc1ccccc1C1NC(=S)Nc2c1c(=O)nc1sc([N+](=O)[O-])cn21 (configuration not stated) | 17.7
O=C1Nc2c(c(=O)nc3sc([N+](=O)[O-])cn23)C(c2ccccc2C(F)(F)F)N1 (configuration not stated) | 17.7
